Assay results from ChEMBL document CHEMBL3763045, “Design, Synthesis, and Pharmacological Evaluation of Novel N-Acylhydrazone Derivatives as Potent Histone Deacetylase 6/8 Dual Inhibitors” (J Med Chem, 2016).
Values after ≈ are worked out from the molar mass of the structure shown. Active and inactive are the calls of the source. No cut-off for these calls is given here.

Experiments:
[1] = target: Histone deacetylase (Rattus norvegicus) (UniProt Q6P6W3+Q99P99+Q99P96+Q4QQW4+Q99P97+Q5RJZ2+B1WBY8); assay: Inhibition of HDAC in rat liver at 1 uM by fluorimetry
Outline: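 Rat liver HDAC preparation, non-selective enzyme assay, test compounds at 1 µM; % inhibition is the mean of two experiments.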

[2] = Aqueous solubility of the compound in buffer at pH 7.4 after 24 hrs by spectrophotometric method; type: physicochemical
Outline: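 Water solubility in pH 7.4 buffer, measured spectrophotometrically by the method of Schneider and coworkers.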

MCF7 = assay: Antiproliferative activity against human MCF7 cells assessed as reduction in cell viability at 40 uM after 48 hrs by MTS assay; type: functional, cell-based
Outline: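 MCF-7 cells exposed at 40 µM for 48 h, viability by MTS; ANOVA with Tukey's post-test against control.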

HepG2 [3] = assay: Antiproliferative activity against human HepG2 cells assessed as reduction in cell viability at 40 uM after 48 hrs by MTS assay; type: functional, cell-based
Histone deacetylase 8 = target: T1, Histone deacetylase 8 (Homo sapiens, UniProt Q9BY41); assay: Inhibition of recombinant human HDAC8 by fluorimetry
T1 sequence (Q9BY41 whole entry): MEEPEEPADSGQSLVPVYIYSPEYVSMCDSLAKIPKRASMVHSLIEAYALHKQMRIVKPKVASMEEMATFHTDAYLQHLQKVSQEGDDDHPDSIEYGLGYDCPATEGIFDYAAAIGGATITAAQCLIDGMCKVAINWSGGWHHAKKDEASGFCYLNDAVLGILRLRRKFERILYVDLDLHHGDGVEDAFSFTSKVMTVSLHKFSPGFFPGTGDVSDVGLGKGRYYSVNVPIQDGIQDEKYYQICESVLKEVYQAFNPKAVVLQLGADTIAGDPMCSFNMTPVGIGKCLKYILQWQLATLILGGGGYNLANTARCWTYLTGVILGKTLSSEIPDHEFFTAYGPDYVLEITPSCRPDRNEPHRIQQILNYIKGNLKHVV

Histone deacetylase = assay: Inhibition of HDAC in rat liver by fluorimetry
Outline: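 Rat liver HDAC IC50 from a six-point enzyme assay, three-fold serial dilution starting at 3 µM or 1 µM depending on compound; mean of two experiments ± SD.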

Histone deacetylase 2 = Histone deacetylase 2 (Homo sapiens, UniProt Q92769); assay: Inhibition of recombinant human HDAC2 by fluorimetry
Histone deacetylase 1 = Histone deacetylase 1 (Homo sapiens, UniProt Q13547); assay: Inhibition of recombinant human HDAC1 by fluorimetry
[4] = target: T2, Protein deacetylase HDAC6 (Homo sapiens, UniProt Q9UBN7); assay: Inhibition of recombinant human HDAC6 by fluorimetry
T2 sequence (Q9UBN7 whole entry): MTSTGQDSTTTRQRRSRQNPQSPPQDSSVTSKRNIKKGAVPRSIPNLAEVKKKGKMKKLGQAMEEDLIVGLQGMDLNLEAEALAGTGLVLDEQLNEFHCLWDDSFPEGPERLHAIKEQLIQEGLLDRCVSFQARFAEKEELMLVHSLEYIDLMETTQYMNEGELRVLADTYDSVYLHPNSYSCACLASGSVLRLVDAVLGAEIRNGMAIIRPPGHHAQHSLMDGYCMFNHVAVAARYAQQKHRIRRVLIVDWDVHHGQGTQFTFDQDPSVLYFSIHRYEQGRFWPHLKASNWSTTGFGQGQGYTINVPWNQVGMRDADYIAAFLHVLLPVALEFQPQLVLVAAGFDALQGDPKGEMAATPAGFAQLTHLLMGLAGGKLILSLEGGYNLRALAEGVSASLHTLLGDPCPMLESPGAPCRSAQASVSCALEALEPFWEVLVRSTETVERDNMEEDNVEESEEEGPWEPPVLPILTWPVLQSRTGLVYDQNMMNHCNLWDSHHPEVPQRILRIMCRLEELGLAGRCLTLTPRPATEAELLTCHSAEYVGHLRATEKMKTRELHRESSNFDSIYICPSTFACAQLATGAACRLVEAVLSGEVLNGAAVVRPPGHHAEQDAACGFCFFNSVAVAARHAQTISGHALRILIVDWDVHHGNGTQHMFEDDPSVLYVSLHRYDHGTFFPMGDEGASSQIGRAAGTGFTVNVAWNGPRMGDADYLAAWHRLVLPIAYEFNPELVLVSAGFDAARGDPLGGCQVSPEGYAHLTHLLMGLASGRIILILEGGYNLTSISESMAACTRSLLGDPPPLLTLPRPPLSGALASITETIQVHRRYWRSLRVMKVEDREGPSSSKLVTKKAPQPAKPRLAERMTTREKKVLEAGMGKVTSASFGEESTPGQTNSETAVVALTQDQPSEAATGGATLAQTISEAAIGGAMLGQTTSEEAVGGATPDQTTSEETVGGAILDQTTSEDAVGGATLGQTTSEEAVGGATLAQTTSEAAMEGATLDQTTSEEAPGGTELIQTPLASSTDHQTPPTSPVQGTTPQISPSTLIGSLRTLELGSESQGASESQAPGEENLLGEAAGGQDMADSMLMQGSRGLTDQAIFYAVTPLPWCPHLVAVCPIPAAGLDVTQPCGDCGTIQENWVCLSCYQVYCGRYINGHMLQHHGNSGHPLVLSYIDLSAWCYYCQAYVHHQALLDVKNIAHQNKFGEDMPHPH

HT-144 = assay: Antiproliferative activity against human HT144 cells assessed as reduction in cell viability at 40 uM after 48 hrs by MTS assay; type: functional, cell-based
HepG2 [5] = assay: Effect on cell cycle distribution in human HepG2 cells assessed as accumulation at SubG1 phase at 5 to 10 uM after 24 to 48 hrs by propidium iodide staining-based flow cytometry; type: functional
Outline: (§1)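 Cell cycle of HepG2 cells by flow cytometry after 5 or 10 µM for 24 and 48 h, giving SubG1, G0/G1, S and G2/M fractions. ANOVA with Tukey's post-test against control.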

[6] = Antiproliferative activity against human HT144 cells assessed as reduction in cell viability after 48 hrs by MTS assay; type: functional, cell-based; details: HT-144, 48 h
HepG2 [7] = assay: Effect on cell cycle distribution in human HepG2 cells assessed as decrease in S phase at 5 to 10 uM after 24 to 48 hrs by propidium iodide staining-based flow cytometry; type: functional; outline: as §1
[8] = Chemical stability of the compound in acidic buffer assessed as compound recovery at pH 2 after 30 mins by HPLC-PDA analysis; type: physicochemical; details: acidic buffer, pH 2; read-out: Drug recovery
Outline: (§2)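 Compounds stirred in pH 7.4 or pH 2 buffer at 37 °C for 240 min; percentage of compound recovered followed over time (30 min and 4 h points). Triplicate runs, values averaged.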

HepG2 [9] = assay: Effect on cell cycle distribution in human HepG2 cells assessed as decrease in G0/G1 phase at 5 to 10 uM after 24 to 48 hrs by propidium iodide staining-based flow cytometry; type: functional; outline: as §1
[10] = Chemical stability of the compound in acidic buffer assessed as compound recovery at pH 2 after 4 hrs by HPLC-PDA analysis; type: physicochemical; details: buffer, pH 2, 4 h; outline: as §2
HepG2 [11] = assay: Antiproliferative activity against human HepG2 cells assessed as reduction in cell viability after 48 hrs by MTS assay; type: functional, cell-based; details: HepG2, 48 h
[12] = Chemical stability of the compound in acidic buffer assessed as compound hydrolysis at pH 2 measured for 240 mins by HPLC-PDA analysis; type: physicochemical; details: pH 2, 4 h; outline: as §2
HepG2 [13] = assay: Induction of apoptosis in human HepG2 cells at 5 to 10 uM after 24 hrs by TUNEL assay; type: functional, cell-based
Outline: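 HepG2 cells treated 24 h (5 and 10 µM for TUNEL, 5 µM for caspase 3/7). Apoptosis scored by flow cytometry as TUNEL-positive frequency and as cells with activated caspase 3/7. Doxorubicin positive control; ANOVA with Tukey's post-test.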

[14] = Chemical stability of compound in phosphate dibasic buffer assessed as compound degradation at pH 7.4 by HPLC-PDA analysis; type: physicochemical; details: read-out: Drug degradation; outline: as §2
HepG2 [15] = assay: Effect on cell cycle distribution in human HepG2 cells assessed as accumulation at G2/M phase at 5 uM after 24 and 48 hrs by propidium iodide staining-based flow cytometry; type: functional; outline: as §1
Calu-1 = assay: Inhibition of cell migration in human Calu1 cells at 15 and 30 nM after 48 hrs by scratch test; type: functional, cell-based
Outline: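 Calu-1 migration by scratch test after 48 h treatment. DMSO vehicle control; one representative of three independent experiments.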

[16] = Ionization constant, pKa of the compound in buffer measured over 3 hrs by UV spectrometry; type: physicochemical
[17] = target: T3, Protein deacetylase HDAC6 (Homo sapiens) (UniProt Q9UBN7); assay: Inhibition of HDAC6 in human A549 cells assessed as induction of tubulin acetylation at 15 to 54 nM after 24 hrs by Western blotting analysis; type: cell-based
T3 sequence (whole entry): T2 sequence (Q9UBN7 whole entry)
Outline: (§3)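 Calu-1 and A549 cells treated 24 h, acetylated tubulin detected by western blot with GAPDH as loading control. DMSO vehicle control; one representative of three independent experiments.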

[18] = Lipophilicity, logD of the compound at pH 7.4 after 4 hrs; type: physicochemical; details: buffer
[19] = target: T3, Protein deacetylase HDAC6 (Homo sapiens); assay: Inhibition of HDAC6 in human Calu1 cells assessed as induction of tubulin acetylation at 15 to 54 nM after 24 hrs by Western blotting analysis; type: cell-based; details: Calu-1; outline: as §3

Histone deacetylase 1, sequence (Q13547 whole entry): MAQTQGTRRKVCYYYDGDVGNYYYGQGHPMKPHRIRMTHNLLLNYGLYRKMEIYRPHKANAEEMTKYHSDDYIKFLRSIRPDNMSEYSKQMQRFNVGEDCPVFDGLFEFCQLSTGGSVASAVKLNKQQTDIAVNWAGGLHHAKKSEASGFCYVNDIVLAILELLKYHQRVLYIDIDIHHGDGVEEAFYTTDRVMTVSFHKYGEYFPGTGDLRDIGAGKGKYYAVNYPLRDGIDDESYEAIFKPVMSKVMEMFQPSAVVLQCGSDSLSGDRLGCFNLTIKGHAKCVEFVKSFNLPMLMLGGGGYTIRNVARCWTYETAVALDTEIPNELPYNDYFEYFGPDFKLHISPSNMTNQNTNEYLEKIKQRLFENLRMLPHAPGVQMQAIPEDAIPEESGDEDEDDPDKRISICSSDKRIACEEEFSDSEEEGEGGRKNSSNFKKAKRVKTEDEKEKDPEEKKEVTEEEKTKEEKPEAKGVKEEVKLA
Histone deacetylase 2, sequence (Q92769 whole entry): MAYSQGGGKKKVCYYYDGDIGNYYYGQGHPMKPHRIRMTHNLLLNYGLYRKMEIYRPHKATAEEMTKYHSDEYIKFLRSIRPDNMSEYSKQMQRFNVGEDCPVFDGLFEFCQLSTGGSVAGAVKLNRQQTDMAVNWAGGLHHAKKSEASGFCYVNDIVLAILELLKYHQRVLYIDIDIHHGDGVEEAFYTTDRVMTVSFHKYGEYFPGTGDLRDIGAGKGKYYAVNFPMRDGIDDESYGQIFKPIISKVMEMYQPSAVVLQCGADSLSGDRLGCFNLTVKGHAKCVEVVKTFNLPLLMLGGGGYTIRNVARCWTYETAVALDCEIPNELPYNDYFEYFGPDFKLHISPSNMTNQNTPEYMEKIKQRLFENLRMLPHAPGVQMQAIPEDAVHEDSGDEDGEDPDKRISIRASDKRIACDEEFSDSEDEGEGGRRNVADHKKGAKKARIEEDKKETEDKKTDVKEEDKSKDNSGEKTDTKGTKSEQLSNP

Row | Compound | inhibition [1] | solubility at 24 h [2] | IC50 (Histone deacetylase 8) | IC50 (Histone deacetylase 2) | IC50 (Histone deacetylase 1) | IC50 [4] | Activity (MCF7) | Activity (HepG2 [3]) | Activity (HT-144) | also measured
1 | CN(C)c1ccc(C(=O)N/N=C/c2cccc(C(=O)NO)c2)cc1 | 66% | > 67 µM | 2200 nM | > 10000 nM | > 10000 nM | 390 nM | Active | Active | Active | IC50 (Histone deacetylase): 1200 nM
2 | C/C(=N\NC(=O)c1ccc(N(C)C)cc1)c1ccc(C(=O)NO)cc1 | – | 6.2 µM (≈ 2.11 µg/mL) | 110 nM | > 3000 nM | > 3000 nM | 56 nM | Active | Active | Active | Activity (HepG2 [5]): Active; IC50 [6]: 20000 nM; Activity (HepG2 [7]): Active; remaining at 0.5 h [8]: 6%; Activity (HepG2 [9]): Active; Stability [10]: Unstable; IC50 (HepG2 [11]): 11500 nM; Stability [12]: Unstable; Activity (HepG2 [13]): Active; degraded [14]: > 15%
3 | CN(C)c1ccc(C(=O)N/N=C/c2ccc(C(=O)NO)cc2)cc1 | 90.4% | 15 µM (≈ 4.9 µg/mL) | 230 nM | > 3000 nM | > 3000 nM | 15 nM | Active | Active | Active | Activity (HepG2 [5]): Active; IC50 [6]: 21200 nM; Activity (HepG2 [15]): Active; Activity (HepG2 [7]): Active; inhibition (Calu-1): Active; pKa at 3 h [16]: 8.1; Activity (HepG2 [9]): Active; inhibition [17]: Active; IC50 (HepG2 [11]): 9480 nM; Stability [12]: Unstable; logD at 4 h [18]: 0.68; degraded [14]: > 15%; IC50 (Histone deacetylase): 21 nM; inhibition [19]: Active

Further lines, with some results ahead:

Row | inhibition [1] | solubility at 24 h [2] | IC50 (Histone deacetylase 8) | IC50 (Histone deacetylase 2) | IC50 (Histone deacetylase 1) | IC50 [4] | Compound | Activity (MCF7) | Activity (HepG2 [3]) | Activity (HT-144) | also measured
4 | -8.7% | > 67 µM | – | – | – | – | CN(/N=C/c1ccc(C(=O)O)cc1)C(=O)c1ccc(N(C)C)cc1 | – | – | – | –
5 | – | 1.4 µM (≈ 0.475 µg/mL) | – | – | – | – | COC(=O)c1ccc(/C=N/N(C)C(=O)c2ccc(N(C)C)cc2)cc1 | – | – | – | –
6 | 33.4% | > 70 µM | 2000 nM | > 10000 nM | > 10000 nM | 2500 nM | CN(/N=C/c1cccc(C(=O)NO)c1)C(=O)c1ccc(N(C)C)cc1 | Active | Active | Active | –
7 | – | 1.7 µM (≈ 0.553 µg/mL) | – | – | – | – | COC(=O)c1ccc(/C=N/NC(=O)c2ccc(N(C)C)cc2)cc1 | – | – | – | –
